According to ChEMBL document CHEMBL1147086, “Composite synthetic lethal identification of membrane traffic inhibitors” (Proc Natl Acad Sci U S A, 2007):
Activity calls are given as the source filed them. The calls are words filed in the database; no cut-off is given here.

Legend:
Saccharomyces cerevisiae [1] = experiment: Growth inhibition of yeast MDY330 carrying temperature sensitive allele of clathrin heavy chain gene assessed as cell growth at 25 uM relative to wild-type; type: functional; design: scale not given: the % may be the effect or the level left
Saccharomyces cerevisiae [2] = experiment: Effect on localization of chitin synthase Chs3p in CHS6 deficient yeast MDY335 assessed as induction of chitin bud scars at 25 uM by fluorescence microscopy; type: functional, organism-based
Outline: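 chs6Δ cells (pdr5Δ snq2Δ background) grown overnight at 30°C in YPD with 25 μM compound or DMSO; cells mixed 1:1 with 2.5 mM calcofluor white in YPD for 10 min, washed twice, chitin rings scored by fluorescence microscopy.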

Saccharomyces cerevisiae [3] = experiment: Growth inhibition of wild type yeast MDY326 assessed as cell growth at 25 uM; type: functional; design: scale not given: the % may be the effect or the level left
Outline: (§1)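 Overnight cultures (pdr5Δ snq2Δ background) diluted to OD600 0.0003 in YPD, given serially diluted compound in 30-μl cultures, grown 18–24 h at 30°C humidified; OD490 read after vortexing; growth expressed as fold inhibition relative to the same strain with DMSO.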

Saccharomyces cerevisiae [4] = experiment: Growth inhibition of gga1/2 deficient yeast MDY327 cells assessed as cell growth at 25 uM relative to wild-type; type: functional; design: scale not given: the % may be the effect or the level left
Saccharomyces cerevisiae [5] = experiment: Growth inhibition of apl2/4 deficient yeast MDY334 cells assessed as cell growth at 25 uM relative to wild-type; type: functional; design: scale not given: the % may be the effect or the level left
Saccharomyces cerevisiae [6] = experiment: Toxicity against wild type yeast MDY326 assessed as 2 fold reduction of cell growth; type: organism-based; conditions: in vivo
Outline: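 Wild-type cells (pdr5Δ snq2Δ) grown 18–24 h at 30°C in YPD with serially diluted compound; OD490 read; value is concentration giving 2-fold growth inhibition versus DMSO.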

Saccharomyces cerevisiae [7] = experiment: Toxicity against wild type yeast MDY326 assessed as 2 fold reduction of cell growth at 150 uM; type: organism-based; conditions: in vivo
Outline: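 Wild-type strain MDY326 (pdr5Δ snq2Δ) diluted to OD600 0.0003 in YPD, compound serially diluted into 30 μl cultures, grown 18–24 h at 30°C humidified; OD490 read after vortexing, normalized to untreated/DMSO wells; value is the concentration producing 2-fold growth inhibition.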

Saccharomyces cerevisiae [8] = experiment: Effect on maturation of alpha-factor2 in gga2delta containing yeast MDY380; type: functional, organism-based
Outline: (§2)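 Yeast grown at 30°C to OD600 0.2 in YPD with compound (25 μM) or DMSO, washed twice in SCMG containing 50 μM compound, pulse-labeled 10 min with [35S]methionine (50 μCi per OD600), chased 30 min in YPD, stopped with NaF/NaN3 (10 mM final); secreted α-factor immunoprecipitated from medium, resolved by SDS/PAGE and autoradiography; DMSO-treated and wild-type (MDY326) cells as reference.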

Saccharomyces cerevisiae [9] = experiment: Effect on maturation of alpha-factor2 in yeast MDY330 carrying temperature sensitive allele of clathrin heavy chain gene; type: functional, organism-based; outline: as §2
Saccharomyces cerevisiae [10] = experiment: Growth inhibition of wild type yeast MDY326 cells upto 300 uM; type: functional, organism-based; outline: as §1
Saccharomyces cerevisiae [11] = experiment: Growth inhibition of AP1 deficient yeast MDY334 cells upto 300 uM; type: functional, organism-based; outline: as §1
Saccharomyces cerevisiae [12] = experiment: Inhibition of maturation of alpha-factor2 in gga2delta containing yeast MDY380 at 25 uM; type: functional, organism-based
Outline: (§3)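 Cells treated overnight with 25 μM compound or DMSO in YPD to OD600 0.2, washed in SCMG with 50 μM compound, labeled 10 min with [35S]methionine, chased 30 min; α-factor immunoprecipitated from medium, SDS/PAGE and autoradiography.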

Saccharomyces cerevisiae [13] = experiment: Inhibition of maturation of alpha-factor2 in wild type yeast MDY326 at 25 uM; type: functional, organism-based; outline: as §3
Saccharomyces cerevisiae [14] = experiment: Growth inhibition of gga1/2delta containing yeast MDY327; type: functional, organism-based; outline: as §1
Saccharomyces cerevisiae [15] = experiment: Growth inhibition of gga1/2delta containing yeast MDY327 carrying wild type SNQ2 and PDR5 gene; type: functional, organism-based
Saccharomyces cerevisiae [16] = experiment: Degradation of Ste3p receptor in wild type yeast MDY326 cells by pulse-chase immunoprecipitation; type: functional, organism-based
Outline: (§4)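 Cells grown at 30°C to OD600 0.2 in YPD with DMSO or compound, washed twice in SCMG containing 50 μM compound, pulse-labeled 10 min with [35S]methionine (50 μCi per OD600), chased in YPD; samples stopped with NaF/NaN3 (10 mM final) at set chase points; Ste3p immunoprecipitated from lysates, SDS/PAGE and autoradiography.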

Saccharomyces cerevisiae [17] = experiment: Degradation of Ste3p receptor in gga2delta containing yeast MDY380 by pulse-chase immunoprecipitation; type: functional, organism-based; outline: as §4
Saccharomyces cerevisiae [18] = experiment: Degradation of Ste3p receptor in yeast MDY330 carrying temperature sensitive allele of clathrin heavy chain gene by pulse-chase immunoprecipitation; type: functional, organism-based; outline: as §4
Saccharomyces cerevisiae [19] = experiment: Effect on maturation of alkaline phosphatase in wild type yeast SEY6210 at 25 uM by pulse-chase immunoprecipitation; type: functional, organism-based
Outline: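 SEY6210 grown overnight with 25 μM compound or DMSO, pulse-labeled 5 min with [35S]methionine, chase started by adding yeast extract/cysteine/methionine; ALP immunoprecipitated from lysates at chase points; precursor and mature forms resolved by SDS/PAGE and autoradiography; apl6Δ strain run in parallel.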

Saccharomyces cerevisiae [20] = experiment: Effect on maturation of carboxyl peptidase S in wild type yeast MDY326 assessed as delay in maturation at 25 uM by pulse-chase immunoprecipitation; type: functional
Outline: (§5)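 Cells grown overnight in YPD with 25 μM compound or DMSO, labeled 10 min with [35S]methionine, chase started by adding yeast extract/cysteine/methionine; CPS immunoprecipitated at chase points; precursor versus mature forms compared by SDS/PAGE and autoradiography.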

Saccharomyces cerevisiae [21] = experiment: Prevention of maturation of carboxyl peptidase S in gga1/2 deficient yeast MDY327 assessed as delay in maturation at 25 uM by pulse-chase immunoprecipitation; type: functional, organism-based; outline: as §5

Compound | Activity (Saccharomyces cerevisiae [1]) | Activity (Saccharomyces cerevisiae [2]) | Activity (Saccharomyces cerevisiae [3]) | Activity (Saccharomyces cerevisiae [4]) | Activity (Saccharomyces cerevisiae [5]) | Activity (Saccharomyces cerevisiae [6]) | also measured
CC(C)Cc1ccc(C(C)C(=O)N/N=C/c2ccc(N(C)C)cc2)cc1 (stereo not given) | 70% | inactive | 70% | <50% | 70% |  | 
COc1ccc(CNC2C3CC4CC(C3)CC2C4)c2ccccc12 (stereo not given) | 70% | inactive | 70% | <50% | 70% |  | 
CC(=O)c1ccc(N2CCN(Cc3cccs3)CC2)cc1 |  |  |  |  |  | Non-toxic | 
Cl.N=c1n(Cc2ccccc2)c2ccccc2n1CC(O)COc1ccccc1 (stereo not given) | 50% | inactive | 70% | <50% | 50% |  | 
CC(=O)c1ccc(N2CCN(CC3=CCCCC3)CC2)cc1 |  |  |  |  |  |  | Activity (Saccharomyces cerevisiae [7]): Toxic
CC(=O)c1ccc(N2CCN(Cc3ccccc3F)CC2)cc1 |  |  |  |  |  |  | Activity (Saccharomyces cerevisiae [7]): Toxic
CCN1CCN(c2ccc(C(C)=O)cc2F)CC1 |  |  |  |  |  | Non-toxic | 
CC1(C(=O)NC(=S)NNC(=O)c2cccnc2)CCCCC1 | 70% | inactive | 70% | <50% | 70% |  | 
C/C=C(\C)CN1CCN(c2ccc(C(=O)OCC)cc2)CC1 |  |  |  |  |  | Non-toxic | 
CC(=O)c1ccc(N2CCN(Cc3ccsc3)CC2)cc1 |  |  |  |  |  | Non-toxic | 
COC(=O)c1ccccc1/N=C/c1c(O)c(Br)cc2oc3c(c12)CCCC3 | <50% | inactive | 70% | <50% | 50% |  | 
CC(=O)c1ccc(N2CCN(Cc3cccc(F)c3F)CC2)cc1 |  |  |  |  |  |  | Activity (Saccharomyces cerevisiae [7]): Toxic
CC(=O)c1ccc(N2CCN(Cc3ccc(Cl)cc3)CC2)cc1 |  |  |  |  |  | Non-toxic | 
c1ccc(CN2CCC(NCC(c3ccccc3)c3ccccc3)CC2)cc1 | 70% | inactive | 70% | <50% | 70% |  | 
CCn1c2ccccc2c2cc(CNC3CCCC3)ccc21 | 70% | inactive | 70% | <50% | 70% |  | 
CC(=O)c1ccc(N2CCN(Cc3ccccc3)CC2)cc1 |  |  |  |  |  | Non-toxic | 

Compound | Activity (Saccharomyces cerevisiae [1]) | Activity (Saccharomyces cerevisiae [2]) | Activity (Saccharomyces cerevisiae [3]) | Activity (Saccharomyces cerevisiae [4]) | Activity (Saccharomyces cerevisiae [5]) | Activity (Saccharomyces cerevisiae [6]) | also measured
O=C1/C(=C/c2ccc(O)cc2)SC(=S)N1C1CCCCC1 | <50% | inactive | 70% | <50% | 50% |  | 
COc1ccc(CN2CCN(Cc3cc(Br)ccc3O)CC2)cc1 |  |  |  |  |  |  | Activity (Saccharomyces cerevisiae [8]): inactive; Activity (Saccharomyces cerevisiae [9]): inactive
C/C=C(\C)CN1CCN(c2ccc(C(=O)O)cc2)CC1 |  |  |  |  |  | Non-toxic | 
CC(=O)c1ccc(N2CCN(Cc3ccco3)CC2)cc1 | 50% | Active | 70% | 50% | 70% |  | Activity (Saccharomyces cerevisiae [10]): inactive; Activity (Saccharomyces cerevisiae [11]): inactive; Activity (Saccharomyces cerevisiae [12]): Active; Activity (Saccharomyces cerevisiae [13]): inactive
O=C(N/N=C/c1c[nH]c2ccccc12)c1cc(-c2ccc(Cl)cc2)n[nH]1 | 70% | inactive | 70% | <50% | 70% |  | 
Cc1cc(S)n(-c2ccccc2)n1 | 50% | inactive | 70% | <50% | 50% |  | 
CC(=O)c1ccc(N2CCN(CC3CC3)CC2)cc1 |  |  |  |  |  | Non-toxic | 
Cc1cc(O)c(C(C)C)cc1NS(=O)(=O)c1ccc(Cl)cc1 | 70% | inactive | 70% | 50% | 70% |  | 
O=C1NC(=O)/C(=C\c2cccc(Cl)c2Cl)S1 | 70% | inactive | 70% | 50% | 70% |  | 
COC(=O)Oc1c(Br)c(C)c2oc(=O)sc2c1Br | 70% | inactive | 70% | <50% | 70% |  | 
CC(=O)c1ccc(N2CCN(Cc3cc(F)ccc3F)CC2)cc1 | 50% | Active | 70% | <50% | 70% |  | Activity (Saccharomyces cerevisiae [12]): Active; Activity (Saccharomyces cerevisiae [13]): inactive
C/C=C(\C)CN1CCN(c2ccc(C(C)=O)cc2)CC1 | 50% | Active | 70% | <50% | 70% | Non-toxic | EC50 (Saccharomyces cerevisiae [14]): 4 µM; Activity (Saccharomyces cerevisiae [10]): inactive; Activity (Saccharomyces cerevisiae [11]): inactive; Activity (Saccharomyces cerevisiae [15]): Active; Activity (Saccharomyces cerevisiae [12]): Active; Activity (Saccharomyces cerevisiae [13]): inactive; Activity (Saccharomyces cerevisiae [16]): inactive; Activity (Saccharomyces cerevisiae [17]): inactive; Activity (Saccharomyces cerevisiae [18]): inactive; Activity (Saccharomyces cerevisiae [19]): inactive; Activity (Saccharomyces cerevisiae [20]): <2; Activity (Saccharomyces cerevisiae [21]): Active
O=C1/C(=C\c2ccc(-c3cccc(Cl)c3)o2)SC(=S)N1CCS(=O)(=O)O |  |  |  |  |  |  | Activity (Saccharomyces cerevisiae [8]): inactive; Activity (Saccharomyces cerevisiae [9]): inactive
CC(=O)c1ccc(N2CCN(Cc3ccccc3C(F)(F)F)CC2)cc1 |  |  |  |  |  | Non-toxic | 
O=C(Nc1ccccc1)c1ccccc1/N=C/c1cc(Br)ccc1O | 70% | inactive | 70% | 50% | 50% |  | 
